The source made the active and inactive calls. The rule behind the calls is not given here.
How the values were obtained:
[1] = tested on: Klebsiella pneumoniae; assay: Antibacterial activity against Klebsiella pneumoniae B9 assessed as inhibition of bacterial growth incubated for 16 hrs by broth microdilution method; assay type: functional
Method in brief: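 Broth microdilution in CAMHB. Six-hour culture diluted to 5×10^5 CFU/mL, compound added from DMSO stock, two-fold serial dilution. MIC is the lowest concentration giving 90% growth inhibition versus untreated wells. Run in duplicate, repeated at least twice.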

[2] = tested on: Klebsiella pneumoniae; assay: Potentiation of colistin-induced antibacterial activity against colistin resistant Klebsiella pneumoniae B9 assessed as colistin MIC at 5 uM incubated for 16 hrs by broth microdilution method; assay type: functional
Method in brief: (§1)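 Bacteria grown 6 h in CAMHB, diluted to 5×10^5 CFU/mL. Fixed adjuvant concentration added from DMSO stock; an undosed aliquot gives the colistin MIC alone. Colistin serially two-fold diluted in the compound-dosed suspension. MIC taken at 90% growth inhibition versus untreated wells. Fold change is colistin MIC alone over MIC with adjuvant. Duplicate, repeated at least twice.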

[3] = tested on: Klebsiella pneumoniae; assay: Potentiation of colistin-induced antibacterial activity against colistin-resistant Klebsiella pneumoniae B9 assessed as fold change in colistin MIC at 5 uM incubated for 16 hrs by broth microdilution method; assay type: functional; method in brief: as §1
[4] = tested on: Klebsiella pneumoniae; assay: Potentiation of colistin-induced antibacterial activity against colistin-resistant Klebsiella pneumoniae B9 assessed as colistin MIC at 1 uM incubated for 16 hrs by broth microdilution method; assay type: functional; method in brief: as §1
[5] = tested on: Klebsiella pneumoniae; assay: Potentiation of colistin-induced antibacterial activity against colistin-resistant Klebsiella pneumoniae B9 assessed as fold change in colistin MIC at 3 uM incubated for 16 hrs by broth microdilution method; assay type: functional; method in brief: as §1
[6] = tested on: Klebsiella pneumoniae; assay: Potentiation of colistin-induced antibacterial activity against colistin-resistant Klebsiella pneumoniae B9 assessed as colistin MIC at 3 uM incubated for 16 hrs by broth microdilution method; assay type: functional; method in brief: as §1
[7] = tested on: Acinetobacter baumannii; assay: Antimicrobial activity against colistin resistant Acinetobacter baumannii 3941 assessed as inhibition of microbial growth incubated for 16 hrs by broth microdilution method; assay type: functional, organism-based
Method in brief: (§2)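 Bacteria grown 6 h in cation-adjusted Mueller Hinton broth (CAMHB), subcultured to 5×10^5 CFU/mL. Compound added from DMSO stock and serially two-fold diluted in the culture. Incubated stationary at 37 °C for 16 h. MIC taken as the lowest concentration giving 90% growth inhibition versus untreated wells. Duplicate, repeated at least twice.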

[8] = tested on: Pseudomonas aeruginosa; assay: Potentiation of colistin-induced antimicrobial activity against colistin-resistant Pseudomonas aeruginosa TRPA 162 assessed as colistin MIC at 5 uM incubated for 16 hrs by broth microdilution method; assay type: functional; method in brief: as §1
[9] = tested on: Escherichia coli; assay: Potentiation of colistin-induced antimicrobial activity against colistin resistant Escherichia coli 25922 harbouring mcr-1 gene assessed as colistin MIC at 5 uM incubated for 16 hrs by broth microdilution method; assay type: functional; method in brief: as §1
[10] = tested on: Klebsiella pneumoniae; assay: Potentiation of colistin-induced antibacterial activity against colistin resistant Klebsiella pneumoniae F9 assessed as colistin MIC at 5 uM incubated for 16 hrs by broth microdilution method; assay type: functional; method in brief: as §1
[11] = tested on: Klebsiella pneumoniae; assay: Potentiation of colistin-induced antibacterial activity against colistin-resistant Klebsiella pneumoniae B9 assessed as fold change in colistin MIC at 1 uM incubated for 16 hrs by broth microdilution method; assay type: functional; method in brief: as §1
[12] = tested on: Klebsiella pneumoniae; assay: Potentiation of colistin-induced antibacterial activity against colistin resistant Klebsiella pneumoniae F2210291 harbouring mcr-1 gene assessed as colistin MIC at 5 uM incubated for 16 hrs by broth microdilution method; assay type: functional; method in brief: as §1
[13] = tested on: Klebsiella pneumoniae; assay: Potentiation of colistin-induced antibacterial activity against colistin resistant Klebsiella pneumoniae C3 assessed as colistin MIC at 5 uM incubated for 16 hrs by broth microdilution method; assay type: functional; method in brief: as §1
[14] = tested on: Escherichia coli; assay: Antimicrobial activity against colistin resistant Escherichia coli 25922 harbouring mcr-1 gene assessed as inhibition of microbial growth incubated for 16 hrs by broth microdilution method; assay type: functional, organism-based; method in brief: as §2
[15] = tested on: Pseudomonas aeruginosa; assay: Antimicrobial activity against colistin resistant Pseudomonas aeruginosa TRPA 162 assessed as inhibition of microbial growth incubated for 16 hrs by broth microdilution method; assay type: functional, organism-based; method in brief: as §2
[16] = tested on: Acinetobacter baumannii; assay: Potentiation of colistin-induced antimicrobial activity against colistin resistant Acinetobacter baumannii 3941 assessed as assessed as colistin MIC at 5 uM incubated for 16 hrs by broth microdilution method; assay type: functional; method in brief: as §1
[17] = tested on: Klebsiella pneumoniae; assay: Potentiation of colistin-induced antibacterial activity against colistin resistant Klebsiella pneumoniae I2 assessed as colistin MIC at 5 uM incubated for 16 hrs by broth microdilution method; assay type: functional; method in brief: as §1

| SMILES | MIC [1] [µM] | MIC [2] [µg/mL] | fold change (FC) [3] | other results |
| --- | --- | --- | --- | --- |
| COc1ccc2c(c1)NC(=O)/C2=C1\Nc2ccccc2\C1=N/O | > 200 | > 16 | – | – |
| O=C1Nc2cc(Br)ccc2/C1=C1/Nc2cc(Br)ccc2/C1=N\O | > 200 | 8 | 64 | – |
| O=C1Nc2cc(C(F)(F)F)ccc2/C1=C1/Nc2ccccc2/C1=N\O | > 200 | 8 | 64 | – |
| O=C1Nc2cc(Br)ccc2/C1=C1/Nc2ccc(-c3ccccc3)cc2/C1=N\O | > 200 | > 16 | – | – |
| O=C1Nc2ccccc2/C1=C1/Nc2c(Cl)cccc2/C1=N\O | > 200 | > 16 | – | – |
| Cc1ccc2c(c1)NC(=O)/C2=C1\Nc2ccccc2\C1=N/O | > 200 | > 16 | – | – |
| Cc1cccc2c1NC(=C1\C(=O)Nc3cc(Br)ccc31)/C2=N/O | > 200 | 4 | 128 | – |
| O=C1Nc2cc(Br)ccc2/C1=C1/Nc2cc(F)c(F)cc2/C1=N\O | > 200 | 1 | 512 | MIC [4]: > 64 µg/mL; fold change (FC) [5]: 128; MIC [6]: 4 µg/mL |
| O=C1Nc2cc(Br)ccc2/C1=C1/Nc2c(Br)cccc2/C1=N\O | > 200 | 1 | 512 | Activity [7]: inactive; MIC [4]: 32 µg/mL; MIC [8]: > 16 µg/mL; MIC [9]: 1 µg/mL; MIC [10]: 4 µg/mL; fold change (FC) [5]: 256; fold change (FC) [11]: 16; MIC [12]: 2 µg/mL; MIC [13]: 4 µg/mL; Activity [14]: inactive; MIC [6]: 2 µg/mL; Activity [15]: inactive; MIC [16]: > 16 µg/mL; MIC [17]: 4 µg/mL |
| O=C1Nc2cc(Cl)ccc2/C1=C1/Nc2ccccc2/C1=N\O | > 200 | 4 | 128 | – |
| O=C1Nc2cc(Br)ccc2/C1=C1/Nc2ccc(Cl)cc2/C1=N\O | > 200 | 2 | 256 | MIC [4]: > 64 µg/mL; fold change (FC) [5]: 32; MIC [6]: 16 µg/mL |
| O=C1Nc2cc(Br)ccc2/C1=C1/Nc2cc(F)ccc2/C1=N\O | > 200 | > 16 | – | – |
| O=C1Nc2c(Cl)cccc2/C1=C1/Nc2ccccc2/C1=N\O | > 200 | > 16 | – | – |
| O=C1Nc2cc(F)ccc2/C1=C1/Nc2ccccc2/C1=N\O | > 200 | > 16 | – | – |
| O=C1Nc2ccccc2/C1=C1/Nc2ccccc2/C1=N\O | > 200 | > 16 | – | – |
| O=C1Nc2cc(Br)ccc2/C1=C1/Nc2cc(Cl)c(Cl)cc2/C1=N\O | > 200 | > 16 | – | – |
| O=C1Nc2cc(Br)ccc2/C1=C1/Nc2c(Cl)cccc2/C1=N\O | > 200 | 1 | 512 | Activity [7]: inactive; MIC [4]: 32 µg/mL; MIC [8]: > 16 µg/mL; MIC [9]: 2 µg/mL; MIC [10]: 4 µg/mL; fold change (FC) [5]: 256; fold change (FC) [11]: 16; MIC [12]: 2 µg/mL; MIC [13]: 4 µg/mL; Activity [14]: inactive; MIC [6]: 2 µg/mL; Activity [15]: inactive; MIC [16]: > 16 µg/mL; MIC [17]: 4 µg/mL |
| O=C1Nc2ccc(Br)cc2/C1=C1/Nc2ccccc2/C1=N\O [INDIRUBIN 2] | > 200 | > 16 | – | – |
| O=C1Nc2ccc(Cl)cc2/C1=C1/Nc2ccccc2/C1=N\O | > 200 | > 16 | – | – |
| Cc1ccc2c(c1)C(=N\O)/C(=C1/C(=O)Nc3cc(Br)ccc31)N2 | – | > 16 | – | – |
| O=C1Nc2c(Br)cccc2/C1=C1/Nc2ccccc2/C1=N\O | > 200 | > 16 | – | – |
| O=C1Nc2cc(Br)ccc2/C1=C1/Nc2c(cccc2C(F)(F)F)/C1=N\O | > 200 | 2 | 256 | MIC [4]: 64 µg/mL; fold change (FC) [5]: 128; MIC [6]: 4 µg/mL |
| O=C1Nc2cc(Br)ccc2/C1=C1/Nc2c(cccc2-c2ccccc2)/C1=N\O | > 200 | > 16 | – | – |
| O=C1Nc2cc(Br)ccc2/C1=C1/Nc2ccc(C(F)(F)F)cc2/C1=N\O | > 200 | 8 | 64 | – |
| O=C1Nc2cc(Br)ccc2/C1=C1/Nc2ccc(F)cc2/C1=N\O | > 200 | 2 | 256 | MIC [4]: > 64 µg/mL; fold change (FC) [5]: 16; MIC [6]: 32 µg/mL |
| O=C1Nc2cc(Br)ccc2/C1=C1/Nc2ccccc2/C1=N\O [6BIO] | > 200 | 1 | 512 | Activity [7]: inactive; MIC [4]: > 64 µg/mL; MIC [8]: > 16 µg/mL; MIC [9]: 2 µg/mL; MIC [10]: 4 µg/mL; fold change (FC) [5]: 16; MIC [12]: 2 µg/mL; MIC [13]: 4 µg/mL; Activity [14]: inactive; MIC [6]: 32 µg/mL; Activity [15]: inactive; MIC [16]: > 16 µg/mL; MIC [17]: 8 µg/mL |
| O=C1Nc2cc(Br)ccc2/C1=C1/Nc2ccc(Br)cc2/C1=N\O | > 200 | 4 | 128 | – |
| O=C1Nc2cc(Br)ccc2/C1=C1/Nc2c(Cl)cc(Cl)cc2/C1=N\O | > 200 | > 16 | – | – |
| O=C1Nc2cc(Br)ccc2/C1=C1/Nc2c(F)cccc2/C1=N\O | > 200 | 2 | 256 | Activity [7]: inactive; MIC [4]: > 64 µg/mL; MIC [8]: > 16 µg/mL; MIC [9]: 2 µg/mL; MIC [10]: 4 µg/mL; fold change (FC) [5]: 256; MIC [12]: 2 µg/mL; MIC [13]: 4 µg/mL; Activity [14]: inactive; MIC [6]: 2 µg/mL; Activity [15]: inactive; MIC [16]: > 16 µg/mL; MIC [17]: 4 µg/mL |
